Data on two compounds can be found in PMC7422904 (Translational Vision Science & Technology, 2020).

Series [1] deals with chicken chorioallantoic membranes. The experiment in a line: Hen's egg test in chorioallantoic membrane. A digest of the protocol:
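Fertilized hen eggs incubated 10 days at 37 ± 1°C and 60 ± 1% relative humidity. Shell opened and inner membranes removed. Test compound (40, 80, 160, 320 µg) applied to the CAM and watched for 300 s. Controls: 0.9% NaCl (negative) and 0.1 M NaOH (positive); N = 10. Onset times of hemorrhage, lysis and coagulation were weighted 5, 7 and 9 in the OII equation.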

The subject of series [2] is ocular hypertensive rat eyes. The class given is in vivo, Wistar rats. Conditions: ocular hypertensive rats, single drop, Bimatoprost 8.8 µg/eye, N = 6. A digest of the protocol: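 Male Wistar rats (7–10 weeks) under i.p. ketamine/xylazine (90:10 mg/kg) plus topical 0.5% proxymetacaine. Right eye received 30 µL HA (10 mg/mL) intracamerally near the limbus, weekly for 3 weeks. Dosing (one 20 µL drop) began once IOP was raised. Groups: saline, test compound, bimatoprost, combination, normotensive saline; N = 6. IOP: TonoPen Vet on unsedated rats, mean of four readings.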

Turning to `[Na+].[OH-]` [0.1 M NaOH, sodium hydroxide], the “irritancy classification in words (HET-CAM)” value in series [1] (PnPP-19 at all concentrations tested, NaOH at 0.1 M, 300 seconds) is given as “severely irritating”. The “OII ± SEM (ocular irritation index)” value in series [1] (positive control 0.1 M, observed 300 seconds, N = 10) was 20.11± 0.32.

As to `CCNC(=O)CCC/C=C\C[C@@H]1[C@@H](/C=C/[C@@H](O)CCc2ccccc2)[C@H](O)C[C@@H]1O` [Bimatoprost], the “ability to reduce IOP (in words)” value in series [2] was “not able to reduce IOP”.
